Source: ChEMBL document CHEMBL1142244, “Cytotoxic constituents from the fruiting branches of Callicarpa americana collected in southern Florida” (J Nat Prod, 2007)
Converted amounts (≈) assume the structure as drawn.

Legend:
Lu1 [1] = assay: (§1) Cytotoxicity against human Lu1 cells; assay type: cell-based; conditions: lu1
Col2 = assay: (§2) Cytotoxicity against human Col2 cells; assay type: cell-based; conditions: col2
TERT-RPE1 = assay: (§3) Cytotoxicity against human TERT-RPE1 cells; assay type: cell-based; conditions: tert-rpe1
HUVEC = assay: (§4) Cytotoxicity against human HUVEC cells; assay type: cell-based; conditions: huvec
MCF7 [2] = assay: (§5) Cytotoxicity against human MCF7 cells; assay type: cell-based; conditions: mcf7
LNCaP [3] = assay: (§6) Cytotoxicity against human LNCaP cells; assay type: cell-based; conditions: lncap
MCF7 [4] = assay: Cytotoxicity against human MCF7 cells xenografted in NCr nu/nu athymic mouse at 6.25 mg/kg, ip by hollow fiber assay; assay type: organism-based; set-up: dose 6.25 mg/kg, route intraperitoneal; conditions: in vivo
Method in brief: (§7)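 Female-unspecified NCr nu/nu athymic mice, five to six weeks old. LNCaP, Lu1 and MCF-7 cells were sealed in semi-porous hollow fibres and implanted at intraperitoneal and subcutaneous sites, each mouse carrying all three lines at both sites. Compound was given i.p. at 6.25, 12.5, 25 or 50 mg/kg, with three mice per dose group.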

LNCaP [5] = assay: Cytotoxicity against human LNCaP cells xenografted in NCr nu/nu athymic mouse at 6.25 mg/kg, ip by hollow fiber assay; assay type: organism-based; set-up: dose 6.25 mg/kg, route intraperitoneal; conditions: in vivo; method in brief: as §7
LNCaP [6] = assay: Cytotoxicity against human LNCaP cells xenografted in NCr nu/nu athymic mouse at 12.5 mg/kg, ip by hollow fiber assay; assay type: organism-based; set-up: dose 12.5 mg/kg, route intraperitoneal; conditions: in vivo; method in brief: as §7
[7] = as §1; assay type: cell-based; conditions: Lu1 cells, read-out: ED50 (the source's name)
LNCaP [8] = assay: Cytotoxicity against human LNCaP cells xenografted in NCr nu/nu athymic mouse at 50 mg/kg, ip by hollow fiber assay; assay type: organism-based; set-up: dose 50 mg/kg, route intraperitoneal; conditions: in vivo; method in brief: as §7
Lu1 [9] = assay: Cytotoxicity against human Lu1 cells xenografted in NCr nu/nu athymic mouse at 25 mg/kg, ip by hollow fiber assay; assay type: organism-based; set-up: dose 25 mg/kg, route intraperitoneal; conditions: in vivo; method in brief: as §7
Lu1 [10] = assay: Cytotoxicity against human Lu1 cells xenografted in NCr nu/nu athymic mouse at 6.25 mg/kg, ip by hollow fiber assay; assay type: organism-based; set-up: dose 6.25 mg/kg, route intraperitoneal; conditions: in vivo; method in brief: as §7
[11] = as §2; assay type: cell-based; conditions: Col2 cells, read-out: ED50 (the source's name)
Lu1 [12] = assay: Cytotoxicity against human Lu1 cells xenografted in NCr nu/nu athymic mouse at 50 mg/kg, ip by hollow fiber assay; assay type: organism-based; set-up: dose 50 mg/kg, route intraperitoneal; conditions: in vivo; method in brief: as §7
MCF7 [13] = assay: Cytotoxicity against human MCF7 cells xenografted in NCr nu/nu athymic mouse at 25 mg/kg, ip by hollow fiber assay; assay type: organism-based; set-up: dose 25 mg/kg, route intraperitoneal; conditions: in vivo; method in brief: as §7
LNCaP [14] = assay: Cytotoxicity against human LNCaP cells xenografted in NCr nu/nu athymic mouse at 25 mg/kg, ip by hollow fiber assay; assay type: organism-based; set-up: dose 25 mg/kg, route intraperitoneal; conditions: in vivo; method in brief: as §7
[15] = as §3; assay type: cell-based; conditions: TERT-RPE1 cells, read-out: ED50 (the source's name)
Lu1 [16] = assay: Cytotoxicity against human Lu1 cells xenografted in NCr nu/nu athymic mouse at 12.5 mg/kg, ip by hollow fiber assay; assay type: organism-based; set-up: dose 12.5 mg/kg, route intraperitoneal; conditions: in vivo; method in brief: as §7
MCF7 [17] = assay: Cytotoxicity against human MCF7 cells xenografted in NCr nu/nu athymic mouse at 12.5 mg/kg, ip by hollow fiber assay; assay type: organism-based; set-up: dose 12.5 mg/kg, route intraperitoneal; conditions: in vivo; method in brief: as §7
[18] = as §4; assay type: cell-based; conditions: HUVEC cells, read-out: ED50 (the source's name)
MCF7 [19] = assay: Cytotoxicity against human MCF7 cells xenografted in NCr nu/nu athymic mouse at 50 mg/kg, ip by hollow fiber assay; assay type: organism-based; set-up: dose 50 mg/kg, route intraperitoneal; conditions: in vivo; method in brief: as §7
[20] = as §6; assay type: cell-based; conditions: LNCaP cells, read-out: ED50 (the source's name)
[21] = as §5; assay type: cell-based; conditions: MCF7 cells, read-out: ED50 (the source's name)

Structure (SMILES) | Activity (Lu1 [1]) | Activity (Col2) | Activity (TERT-RPE1) | Activity (HUVEC) | Activity (MCF7 [2]) | Activity (LNCaP [3]) | CC50 [7] | CC50 [18] | CC50 [20] | other results
CC1=CCC[C@@H]2[C@@](C)(C[C@H](O)C3=CC(=O)OC3)[C@H](C)CC[C@@]12C | Not Active | Not Active | Not Active | Not Active | Not Active | Not Active | – | – | – | –
C=C1[C@@H](O)CC[C@@H]2[C@@](C)(C[C@H](O)C3=CC(=O)OC3)[C@H](C)CC[C@@]12C | Not Active | Not Active | Not Active | Not Active | Not Active | Not Active | – | – | – | –
CC1=CCC[C@@H]2[C@@](C)(C[C@H](O)C3=CC(=O)O[C@H]3O)[C@H](C)CC[C@@]12C | – | – | – | – | – | – | 2.4 µg/mL (≈ 7.18 µM) | 1.8 µg/mL (≈ 5.38 µM) | 4.1 µg/mL (≈ 12.3 µM) | Activity (MCF7 [4]): Not Active; Activity (LNCaP [5]): Not Active; Activity (LNCaP [6]): Not Active; Activity (LNCaP [8]): Not Active; Activity (Lu1 [9]): Not Active; Activity (Lu1 [10]): Not Active; CC50 [11]: 2.3 µg/mL (≈ 6.88 µM); Activity (Lu1 [12]): Not Active; Activity (MCF7 [13]): Not Active; Activity (LNCaP [14]): Not Active; CC50 [15]: 1.9 µg/mL (≈ 5.68 µM); Activity (Lu1 [16]): Not Active; Activity (MCF7 [17]): Not Active; Activity (MCF7 [19]): Not Active
CC1=CCC[C@@H]2[C@@](C)(/C=C/C3=CC(=O)O[C@H]3O)[C@H](C)CC[C@@]12C | – | – | – | – | – | – | 2.6 µg/mL (≈ 8.22 µM) | 1.2 µg/mL (≈ 3.79 µM) | 2.5 µg/mL (≈ 7.9 µM) | CC50 [21]: 2.7 µg/mL (≈ 8.53 µM)
CC1=C(C=O)C[C@@H]2[C@@](C)(CCC3=CC(=O)OC3O)[C@H](C)CC[C@@]12C (some centres not stated) | – | – | – | – | – | – | 8.7 µg/mL (≈ 26.2 µM) | 9.8 µg/mL (≈ 29.5 µM) | 4.5 µg/mL (≈ 13.5 µM) | CC50 [11]: 9 µg/mL (≈ 27.1 µM); CC50 [15]: 1.9 µg/mL (≈ 5.72 µM); CC50 [21]: 3.9 µg/mL (≈ 11.7 µM)
COc1ccc(-c2cc(=O)c3c(O)cc(OC)cc3o2)cc1 | Not Active | Not Active | Not Active | Not Active | Not Active | Not Active | – | – | – | –
C=C1[C@@H](O)CC[C@@H]2[C@@](C)(CCC3=CC(=O)O[C@H]3O)[C@H](C)CC[C@@]12C | Not Active | Not Active | Not Active | Not Active | Not Active | Not Active | – | – | – | –
CO[C@@H]1OC(=O)C=C1[C@@H](O)C[C@@]1(C)[C@H](C)CC[C@@]2(C)C(C)=CCC[C@H]12 | Not Active | Not Active | Not Active | Not Active | Not Active | Not Active | – | – | – | –
CC1=CCC[C@@H]2[C@@](C)(CCC3=CC(=O)O[C@H]3O)[C@H](C)CC[C@@]12C | – | – | – | – | – | – | 3.7 µg/mL (≈ 11.6 µM) | 4.1 µg/mL (≈ 12.9 µM) | 3.3 µg/mL (≈ 10.4 µM) | CC50 [21]: 3.5 µg/mL (≈ 11 µM)
CC1=CCC[C@@H]2[C@@](C)(C[C@H](O)C3=CCOC3=O)[C@H](C)CC[C@@]12C | – | – | – | – | – | – | 2.9 µg/mL (≈ 9.11 µM) | – | 3.3 µg/mL (≈ 10.4 µM) | CC50 [21]: 2.8 µg/mL (≈ 8.79 µM)
CC1(C)C(=O)CC[C@@]2(C)[C@H]1CC[C@@]13C[C@H](CC[C@@H]12)[C@@](O)(CO)C3 [CALLITERPENONE] | Not Active | Not Active | Not Active | Not Active | Not Active | Not Active | – | – | – | –
C[C@@H]1CC[C@]2(C(=O)O)CC[C@]3(C)C(=CC[C@@H]4[C@@]5(C)C[C@@H](O)[C@@H](O)C(C)(C)[C@@H]5CC[C@]43C)[C@@H]2[C@]1(C)O [EUSCAPHIC ACID] | Not Active | Not Active | Not Active | Not Active | Not Active | Not Active | – | – | – | –
COc1cc(O)c2c(=O)cc(-c3ccc(O)cc3)oc2c1 [GENKWANIN] | – | – | – | – | – | – | > 20 µg/mL | > 20 µg/mL | > 20 µg/mL | CC50 [11]: > 20 µg/mL; CC50 [15]: 3.9 µg/mL (≈ 13.7 µM)
COc1ccc(-c2cc(=O)c3c(O)c(OC)c(OC)cc3o2)cc1 [SALVIGENIN] | Not Active | Not Active | Not Active | Not Active | Not Active | Not Active | – | – | – | –
